Experiments:
Assay type in all cases: functional
[1] = Growth inhibition of human KM12 cells at 10 uM after 48 hrs by SRB assay relative to control; conditions: KM12, 48 h, read-out: GI
Summary of the method: (§1)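 NCI 60-cell-line panel, nine tumor subpanels; compounds tested at a single dose of 10 μM in the primary screen.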

[2] = Growth inhibition of human IGROV1 cells at 10 uM after 48 hrs by SRB assay relative to control; conditions: IGROV-1, 48 h, read-out: GI; summary of the method: as §1
[3] = Growth inhibition of human Caki1 cells at 10 uM after 48 hrs by SRB assay relative to control; conditions: CAKI-1, 48 h, read-out: GI; summary of the method: as §1
[4] = Growth inhibition of human A549 cells at 10 uM after 48 hrs by SRB assay relative to control; conditions: A549, 48 h, read-out: GI; summary of the method: as §1
[5] = Growth inhibition of human SR cells at 10 uM after 48 hrs by SRB assay relative to control; conditions: read-out: GI
Summary of the method: (§2)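 Primary screen across the full NCI 60 human tumour cell line panel, which covers nine tumour subpanels. A single dose of 10 μM was applied to each line, and growth was recorded for each cell line.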

[6] = Growth inhibition of human OVCAR5 cells at 10 uM after 48 hrs by SRB assay relative to control; conditions: OVCAR-5, 48 h, read-out: GI; summary of the method: as §1
[7] = Growth inhibition of human HOP92 cells at 10 uM after 48 hrs by SRB assay relative to control; conditions: HOP-92, 48 h, read-out: GI; summary of the method: as §1
[8] = test system: Cancer cell lines; experiment: Potency index, ratio of 5-fluorouracil GI50 to compound GI50 for human renal cancer cells
Summary of the method: (§3)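 GI50 for each cell line came from NCI panel testing over a 5-log dose range, with 5-fluorouracil tested alongside as the reference drug. The index relates the 5-fluorouracil GI50 to the compound GI50 within each tumour subpanel.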

[9] = Growth inhibition of human NCI-H460 cells at 10 uM after 48 hrs by SRB assay relative to control; conditions: NCI-H460, 48 h, read-out: GI; summary of the method: as §1
[10] = Growth inhibition of human HCT116 cells at 10 uM after 48 hrs by SRB assay relative to control; conditions: HCT-116, 48 h, read-out: GI; summary of the method: as §1
[11] = Growth inhibition of human 786-0 cells at 10 uM after 48 hrs by SRB assay relative to control; conditions: 786-0, 48 h, read-out: GI; summary of the method: as §1
[12] = Growth inhibition of human SK-MEL-2 cells at 10 uM after 48 hrs by SRB assay relative to control; conditions: SK-MEL-2, 48 h, read-out: GI; summary of the method: as §2
[13] = Growth inhibition of human SK-MEL-28 cells at 10 uM after 48 hrs by SRB assay relative to control; conditions: SK-MEL-28, 48 h, read-out: GI; summary of the method: as §2
[14] = Growth inhibition of human UACC257 cells at 10 uM after 48 hrs by SRB assay relative to control; conditions: UACC-257, 48 h, read-out: GI; summary of the method: as §2
[15] = Growth inhibition of human HCC2998 cells at 10 uM after 48 hrs by SRB assay relative to control; conditions: HCC 2998, 48 h, read-out: GI; summary of the method: as §1
[16] = Growth inhibition of human MALME-3M cells at 10 uM after 48 hrs by SRB assay relative to control; conditions: read-out: GI; summary of the method: as §1
[17] = Growth inhibition of human BT549 cells at 10 uM after 48 hrs by SRB assay relative to control; conditions: BT-549, 48 h, read-out: GI; summary of the method: as §1
[18] = test system: Cancer cell lines; experiment: Potency index, ratio of 5-fluorouracil GI50 to compound GI50 for human non-small cell lung cancer cells; summary of the method: as §3
[19] = Growth inhibition of human HOP62 cells at 10 uM after 48 hrs by SRB assay relative to control; conditions: HOP-62, 48 h, read-out: GI; summary of the method: as §1
[20] = Growth inhibition of human A498 cells at 10 uM after 48 hrs by SRB assay relative to control; conditions: A498, 48 h, read-out: GI; summary of the method: as §1
[21] = Growth inhibition of human ACHN cells at 10 uM after 48 hrs by SRB assay relative to control; conditions: read-out: GI; summary of the method: as §1
[22] = test system: Melanoma cell; experiment: Potency index, ratio of 5-fluorouracil GI50 to compound GI50 for human melanoma cells; summary of the method: as §3
[23] = Growth inhibition of human CNS cancer cells after 48 hrs by SRB assay; conditions: Cancer cell lines
Summary of the method: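 Five-log dose range against NCI tumor cell lines, monitoring GI50, TGI and LC50 for each cell line; MG-MID values derived across the panel; 5-fluorouracil positive control.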

[24] = test system: Cancer cell lines; experiment: Potency index, ratio of 5-fluorouracil GI50 to compound GI50 for human CNS cancer cells; summary of the method: as §3
[25] = Growth inhibition of human HT-29 cells at 10 uM after 48 hrs by SRB assay relative to control; conditions: HT-29, 48 h, read-out: GI; summary of the method: as §1
[26] = Growth inhibition of human ovarian cancer cells after 48 hrs by SRB assay; conditions: Cancer cell lines
Summary of the method: (§4)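 Follow-up NCI panel testing over a 5-log dose range for each cell line. GI50, TGI and LC50 were monitored, with 5-fluorouracil run as the positive control. Values are grouped by tumour subpanel.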

[27] = Growth inhibition of human RPMI8226 cells at 10 uM after 48 hrs by SRB assay relative to control; conditions: RPMI-8226, 48 h, read-out: GI; summary of the method: as §1
[28] = Growth inhibition of human PC3 cells at 10 uM after 48 hrs by SRB assay relative to control; conditions: PC-3, 48 h, read-out: GI; summary of the method: as §1
[29] = Growth inhibition of human SN12C cells at 10 uM after 48 hrs by SRB assay relative to control; conditions: read-out: GI; summary of the method: as §2
[30] = Growth inhibition of human colon cancer cells after 48 hrs by SRB assay; conditions: Cancer cell lines; summary of the method: as §4
[31] = Growth inhibition of human SW620 cells at 10 uM after 48 hrs by SRB assay relative to control; conditions: SW-620, 48 h, read-out: GI; summary of the method: as §2
[32] = Growth inhibition of human UO31 cells at 10 uM after 48 hrs by SRB assay relative to control; conditions: UO-31, 48 h, read-out: GI; summary of the method: as §2
[33] = Growth inhibition of human HCT15 cells at 10 uM after 48 hrs by SRB assay relative to control; conditions: HCT-15, 48 h, read-out: GI; summary of the method: as §1
[34] = Growth inhibition of human M14 cells at 10 uM after 48 hrs by SRB assay relative to control; conditions: M14, 48 h, read-out: GI; summary of the method: as §1
[35] = Growth inhibition of human melanoma cells after 48 hrs by SRB assay; conditions: Melanoma cell; summary of the method: as §4

For `COc1cc(CSc2nc3ccc(Cl)cc3c(=O)n2Cc2ccccc2)cc(OC)c1OC`, the inhibition of growth at 10 µM [1] was 76.4%, the inhibition of growth at 10 µM [2] was 64.7% and the inhibition of growth at 10 µM [3] was 73.3%. It also gave an inhibition of growth at 10 µM [4] of 57.8%, an inhibition of growth at 10 µM [5] of 76.9% and an inhibition of growth at 10 µM [6] of 53.3%. For the same molecule, the inhibition of growth at 10 µM [7] was 28.7%, the RatioGI50 [8] was 2 - 10 and the inhibition of growth at 10 µM [9] was 79.5%. For the same molecule, the inhibition of growth at 10 µM [10] was 79.2%, the inhibition of growth at 10 µM [11] was 56.6% and the inhibition of growth at 10 µM [12] was 78.6%. For the same molecule, the inhibition of growth at 10 µM [13] was 56.3%, the inhibition of growth at 10 µM [14] was 53.5% and the inhibition of growth at 10 µM [15] was 50%. The inhibition of growth at 10 µM [16] was 61.2%, the inhibition of growth at 10 µM [17] was 78.3% and the RatioGI50 [18] was 2 - 10. The inhibition of growth at 10 µM [19] was 62.3%, the inhibition of growth at 10 µM [20] was 76% and the inhibition of growth at 10 µM [21] was 59.7%. The RatioGI50 [22] was 2 - 10, the GI50 [23] was 4.2 µM and the LC50 (lethal concentration, 50% net cell kill) [23] was 81.8 µM. For the same molecule, the TGI [23] was 49.8 µM, the RatioGI50 [24] was 2 - 10 and the inhibition of growth at 10 µM [25] was 88.3%. For the same molecule, the GI50 [26] was 5.2 µM, the LC50 (50% lethal concentration) [26] was > 100 µM and the TGI [26] was 75.6 µM. For the same molecule, the inhibition of growth at 10 µM [27] was 31.3%, the inhibition of growth at 10 µM [28] was 44.9% and the inhibition of growth at 10 µM [29] was 61.5%. The GI50 [30] was 3.1 µM, the LC50 [30] was 87.5 µM and the TGI [30] was 86.3 µM. The inhibition of growth at 10 µM [31] was 71.4%, the inhibition of growth at 10 µM [32] was 72.9% and the inhibition of growth at 10 µM [33] was 75.1%. For the same molecule, the inhibition of growth at 10 µM [34] was 64.7%, the GI50 [35] was 4.4 µM and the LC50 [35] was 98.9 µM. It also gave a TGI [35] of 55.2 µM.
With `COc1cc2nc(SCc3cc(OC)c(OC)c(OC)c3)n(Cc3ccccc3)c(=O)c2cc1OC` the inhibition of growth at 10 µM [1] was 84.6%, the inhibition of growth at 10 µM [2] was 60.8% and the inhibition of growth at 10 µM [3] was 74.3%. The inhibition of growth at 10 µM [4] was 63.2%, the inhibition of growth at 10 µM [5] was 93.8% and the inhibition of growth at 10 µM [6] was 46.3%. The inhibition of growth at 10 µM [7] was 37.4%, the RatioGI50 [8] was 2 - 10 and the inhibition of growth at 10 µM [9] was 77.7%. The inhibition of growth at 10 µM [10] was 85.4%, the inhibition of growth at 10 µM [11] was 63.3% and the inhibition of growth at 10 µM [13] was 60.8%. For the same molecule, the inhibition of growth at 10 µM [14] was 36.7%, the inhibition of growth at 10 µM [15] was 59.2% and the inhibition of growth at 10 µM [16] was 78.1%. The inhibition of growth at 10 µM [17] was 83.2%, the RatioGI50 [18] was 2 - 10 and the inhibition of growth at 10 µM [19] was 58.6%. The inhibition of growth at 10 µM [21] was 60.8%, the RatioGI50 [22] was 2 - 10 and the GI50 [23] was 3.4 µM. For the same molecule, the LC50 (lethal concentration, 50% net cell kill) [23] was 80.6 µM, the TGI [23] was 24.5 µM and the RatioGI50 [24] was 2 - 10. For the same molecule, the inhibition of growth at 10 µM [25] was 89.4%, the GI50 [26] was 6.4 µM and the LC50 (50% lethal concentration) [26] was > 100 µM. The TGI [26] was 62.7 µM, the inhibition of growth at 10 µM [27] was 45.3% and the inhibition of growth at 10 µM [28] was 51.2%. The inhibition of growth at 10 µM [29] was 58.8%, the GI50 [30] was 2.2 µM and the LC50 [30] was > 100 µM. The TGI [30] was 87.8 µM, the inhibition of growth at 10 µM [31] was 66.6% and the inhibition of growth at 10 µM [32] was 65.3%. The inhibition of growth at 10 µM [33] was 79.9%, the inhibition of growth at 10 µM [34] was 85.2% and the GI50 [35] was 2.6 µM. It also gave an LC50 [35] of 78.7 µM and a TGI [35] of 45.9 µM.

Source: ChEMBL document CHEMBL3860041, “Synthesis, biological evaluation and molecular modeling study of some new methoxylated 2-benzylthio-quinazoline-4(3H)-ones as nonclassical antifolates” (Bioorg Med Chem Lett, 2016)
